For one data set, the target named is D(2) dopamine receptor (Rattus norvegicus, UniProt P61169). The experiment in a line: Displacement of [3H] Spiperone from rat striatum dopamine D2 receptor measured after 30 mins by liquid scintillation counter method. In short, it runs like this: (§1)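 Competition binding in rat brain tissue membranes against D2, 5-HT1A and 5-HT2A sites; Ki reported as mean ± S.E.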

The target in data set [1] is 5-hydroxytryptamine receptor 2A (Rattus norvegicus, UniProt P14842). The experiment in a line: Displacement of [3H]-ketanserin from rat cerebral cortex 5HT2A receptor measured after 20 mins by liquid scintillation counter method. In short, it runs like this:
as §1
(In a radioligand displacement assay an active substance lowers the binding of a labelled ligand.)

Data set [2] can be described thus: Effect on body temperature in Swiss Albino mouse assessed as rectal body temperature at 10 mg/kg, ip measured after 60 mins by thermometer (reference value: 0.33 to 0.61 degreeC). The conditions noted are these: in vivo, 1 h. The format is ADME, organism-based.
The nature of data set [3]: Effect on body temperature in Swiss Albino mouse assessed as rectal body temperature at 20 mg/kg, ip measured after 90 mins by thermometer (reference value: 0.18 to 0.63 degreeC). The conditions noted are these: in vivo, 1.5 h. The format is ADME, organism-based.
In data set [4] the test system is Mus musculus. As to the kind of experiment: Effect on 8-OH-DPAT-induced hypothermia in Swiss albino mouse assessed as change in rectal body temperature at 10 mg/kg, ip pretreated with compound for 45 mins followed by 8-OH-DPAT challenge and measured after 15 min by thermometer (reference value: -1.82 to -1.66 degreeC). The format is functional, organism-based. To be noted: time 60.0 min.

For data set [5], the system named is Mus musculus. The experiment in a line: Effect on 8-OH-DPAT-induced hypothermia in Swiss albino mouse assessed as change in rectal body temperature at 10 mg/kg, ip pretreated with compound for 45 mins followed by 8-OH-DPAT challenge and measured after 45 min by thermometer (reference value: -1.04 to -0.78 degreeC). To be noted: time 90.0 min. The format is functional, organism-based.

For data set [6], the system named is Mus musculus. The experiment in a line: Antipsychotic activity Swiss Albino mouse assessed as inhibition of DOI-induced head twitching by measuring number of episodes at 0.625 mg/kg, ip administered 30 mins prior to DOI stimulation (reference value: 19.63 to 19.88). The format is functional. To be noted: 0.5 h. In short, it runs like this:
(§2)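 Male Albino Swiss mice (24–28 g) were habituated to sawdust-lined cages 20 min before the first treatment. Compounds were suspended in 1% aqueous Tween 80 and given i.p. 30 min before (±)-DOI, 2.5 mg/kg i.p. in aqueous solution. Head twitches were counted blind over 20 min, n=8 per group, mean ± SEM, one-way ANOVA with Dunnett's test.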

For data set [7], the system named is Mus musculus. As to the kind of experiment: Antipsychotic activity Swiss Albino mouse assessed as inhibition of DOI-induced head twitching by measuring number of episodes at 2.5 mg/kg, ip administered 30 mins prior to DOI stimulation (reference value: 19.63 to 19.88). The format is functional. The conditions noted are these: 0.5 h. In short, it runs like this: as §2

The subject of data set [8] is Mus musculus. As to the kind of experiment: Antipsychotic activity Swiss Albino mouse assessed as inhibition of DOI-induced head twitching by measuring number of episodes at 10 mg/kg, ip administered 30 mins prior to DOI stimulation (reference value: 19.63 to 19.88). The format is functional. The conditions noted are these: 0.5 h. The gist of the method:
as §2

Data set [9] deals with Mus musculus. The experiment in a line: Antipsychotic activity in Swiss Albino mouse assessed as inhibition of apomorphine-induced climbing behaviour at 10 mg/kg, ip administered 30 mins prior to APO challenge and measured after 40 mins. The format is functional, organism-based. To be noted: time 70.0 min. In short, it runs like this:
(§3)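 Male Albino Swiss mice received compound i.p. (10 mg/kg in 1% Tween 80) 30 min before the test and apomorphine 2.5 mg/kg s.c. 10 min before the test. Each mouse was placed in a cage with a metal grid and scored positive when all four paws were on the grid. Blinded observation every 10 min to 60 min, then at 120 min. n=8, Fisher's exact test with Yates' correction.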

Data set [10] is described as follows: Metabolic stability in pooled human liver microsomes assessed as parent compound remaining at 2.5 uM incubated for 45 mins in presence of NADPH by LC-MS analysis. The format is ADME, Microsome. The conditions noted are these: read-out: Stabilty. In short, it runs like this: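 Compound at 2.5 μM (added from 100 μM stock in 50/50 acetonitrile/water) with 1 mg/mL pooled human liver microsomes and 250 μM NADPH in 0.1 M potassium phosphate pH 7.4 at 37 °C after 5-min preincubation. Sampled at 5, 10, 15, 30, 45 min into ice-cold acetonitrile with atropine internal standard; parent quantified by LC-MS (ESI+, [M+H]+); no-NADPH controls; half-time derived.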
On the technique in general: Liver microsomes are vesicles of endoplasmic reticulum, rich in cytochrome P450 enzymes.

For data set [11], the system named is Mus musculus. As to the kind of experiment: Antipsychotic activity in Swiss Albino mouse assessed as inhibition of apomorphine-induced climbing behaviour at 10 mg/kg, ip administered 30 mins prior to APO challenge and measured after 30 mins. In kind it is functional, organism-based. To be noted: time 60.0 min. The gist of the method:
as §3

In data set [12] the test system is Mus musculus. As to the kind of experiment: Antipsychotic activity in Swiss Albino mouse assessed as inhibition of apomorphine-induced climbing behaviour at 10 mg/kg, ip administered 30 mins prior to APO challenge and measured after 60 mins. The format is functional, organism-based. The conditions noted are these: time 90.0 min. The gist of the method:
as §3

Calls of active or inactive are those of the source. No cut-off for these calls is given here. Some results are limits rather than exact numbers.

Chain of D(2) dopamine receptor (P61169 whole entry): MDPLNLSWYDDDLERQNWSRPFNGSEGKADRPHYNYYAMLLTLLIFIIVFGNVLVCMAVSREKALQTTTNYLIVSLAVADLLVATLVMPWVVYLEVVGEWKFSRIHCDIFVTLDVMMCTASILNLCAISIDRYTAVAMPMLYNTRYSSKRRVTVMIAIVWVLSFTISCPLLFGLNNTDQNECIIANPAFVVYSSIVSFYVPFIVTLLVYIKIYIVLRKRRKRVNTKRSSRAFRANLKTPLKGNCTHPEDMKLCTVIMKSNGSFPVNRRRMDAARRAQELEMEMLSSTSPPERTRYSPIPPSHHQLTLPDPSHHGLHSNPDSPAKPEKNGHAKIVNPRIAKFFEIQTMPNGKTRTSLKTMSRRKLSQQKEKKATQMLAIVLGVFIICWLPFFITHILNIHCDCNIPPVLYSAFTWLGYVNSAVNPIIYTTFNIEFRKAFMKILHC
Chain of 5-hydroxytryptamine receptor 2A (P14842 whole entry): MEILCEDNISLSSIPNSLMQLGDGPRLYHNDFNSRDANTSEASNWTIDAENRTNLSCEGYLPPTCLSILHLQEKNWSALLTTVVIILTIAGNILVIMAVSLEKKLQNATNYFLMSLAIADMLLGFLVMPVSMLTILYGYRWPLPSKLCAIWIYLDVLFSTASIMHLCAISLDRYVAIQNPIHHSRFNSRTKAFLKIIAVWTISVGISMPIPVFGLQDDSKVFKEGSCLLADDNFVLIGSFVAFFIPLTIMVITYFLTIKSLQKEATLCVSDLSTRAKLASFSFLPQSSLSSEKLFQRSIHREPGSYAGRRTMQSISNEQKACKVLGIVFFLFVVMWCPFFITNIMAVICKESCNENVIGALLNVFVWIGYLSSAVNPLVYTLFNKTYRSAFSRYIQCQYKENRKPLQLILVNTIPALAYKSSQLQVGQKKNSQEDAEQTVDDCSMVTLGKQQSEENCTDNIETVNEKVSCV

Take `O=C(NC1CC2CCC(C1)N2Cc1cccc(F)c1)c1ccc2ccccc2c1` (stereo not given): the Ki on D(2) dopamine receptor was 214 nM; in data set [1], 102 nM. Further, the deltaT in data set [2] was 0.53 °C; in data set [3], 0.2 °C; in the data set on Mus musculus [4], -1.6 °C; in the data set on Mus musculus [5] it was -0.97 °C. Further, the Activity in the data set on Mus musculus [6] was found to be 17.38; in the data set on Mus musculus [7], 11.38; in the data set with Mus musculus [8] it was 2.38. The inhibition entry in the data set on Mus musculus [9] is “Active”. Further, the remaining at 0.75 h, 2.5 µM in [10] was over 50%.
As to `Cc1cccc(CN2C3CCC2CC(NC(=O)c2ccc4ccccc4c2)C3)c1` (stereo not given), the Ki is 3.3 nM on D(2) dopamine receptor and 231 nM in [1]. The deltaT in data set [2] was 0.73 °C; in data set [3] it was 0.2 °C; in the data set with Mus musculus [4], -0.7 °C; in the data set with Mus musculus [5], -0.48 °C. Further, the results for the Activity in the data set on Mus musculus [7] and in the data set on Mus musculus [8] were 13 and 2.38, respectively. Further, in the data set with Mus musculus [11], the inhibition entry is “Active”.
Regarding `O=C(NC1CC2CCC(C1)N2Cc1cccc(Br)c1)c1ccc2ccccc2c1` (stereo not given), the Ki on D(2) dopamine receptor was 11.6 nM; in data set [1], 106 nM. Moreover, the deltaT is 0.76 °C in [2], 0.36 °C in data set [3], -1.32 °C in the data set on Mus musculus [4] and -1 °C with Mus musculus [5]. The Activity in the data set with Mus musculus [7] was 14.5; in the data set on Mus musculus [8], 11.88. Moreover, in the data set on Mus musculus [11], the inhibition entry is “Active”. Moreover, the remaining at 0.75 h, 2.5 µM in data set [10] was over 50%.
For `O=C(NC1CC2CCC(C1)N2Cc1ccc(F)cc1)c1ccc2ccccc2c1` (stereo not given), the values for the Ki (on D(2) dopamine receptor; in [1]) were 137 nM and 209 nM, respectively. The deltaT in data set [2] is 0.5 °C; in [3] it was 0.23 °C; with Mus musculus [4] it was -1.55 °C; in the data set on Mus musculus [5], -0.92 °C. Besides, the Activity in the data set on Mus musculus [6] was 17.63; in the data set on Mus musculus [7], 5.75; in the data set with Mus musculus [8] it was 5.38. Further, the inhibition entry in the data set with Mus musculus [12] was “Active”. For the same compound, the remaining at 0.75 h, 2.5 µM in [10] is over 50%.
On to `O=C(NC1CC2CCC(C1)N2Cc1cccc(Cl)c1)c1ccc2ccccc2c1` (stereo not given), for which the Ki came out at 3.6 nM on D(2) dopamine receptor and 136 nM in [1]. Moreover, the deltaT in data set [2] is 1 °C; in data set [3], 0.41 °C; with Mus musculus [4] it was -1.03 °C; with Mus musculus [5] it was -0.85 °C. Moreover, the Activity was 17.25 with Mus musculus [7] and 8.75 in the data set with Mus musculus [8]. In data set [10], the remaining at 0.75 h, 2.5 µM is over 50%.

As a reminder, the Ki is the equilibrium dissociation constant of an inhibitor or competing ligand from its target. High values mean weaker binding, low ones tighter binding.
